MBD2 inh: inhibitors of human MBD2 binding to methylated oligonucleotide; actives 0.31% (n = 370,000); inhibition, % at 4.4 µM; TR-FRET; in the data active = inhibition above about 13%
SUMO1 PPI mod: modulators of human SUMO1-mediated protein-protein interactions; inhibition, % at 20 µM; AID 602429; actives 0.33% (n = 360,000); SUMO1 binding to a labelled peptide, TR-FRET, 1 h; P63165; in the data active = inhibition above about 37%
DNMT1 inh: DNMT1 (human) enzyme inhibition. DNMT1 molecular beacon, Hinp1I cleavage, fluorescence. inhibition (reported as % activation of signal), % at 10 µM. actives 0.83% (n = 360,000). AID 588458; in the data active = inhibition above about 50%
UHRF1 binding: human UHRF1 methylated DNA binding inhibitors; UHRF1 binding to methylated oligo, TR-FRET; inhibition, % at 4.4 µM; actives 0.75% (n = 370,000); AID 687016; in the data active = inhibition above about 21%;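 note: UHRF1 SRA domain binding a hemimethylated CpG hairpin DNA probe; 0% = median of test compound wells and 100% = reference inhibitor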
Target sequence (Q96T88 whole entry, looked up, the tested form may be a part): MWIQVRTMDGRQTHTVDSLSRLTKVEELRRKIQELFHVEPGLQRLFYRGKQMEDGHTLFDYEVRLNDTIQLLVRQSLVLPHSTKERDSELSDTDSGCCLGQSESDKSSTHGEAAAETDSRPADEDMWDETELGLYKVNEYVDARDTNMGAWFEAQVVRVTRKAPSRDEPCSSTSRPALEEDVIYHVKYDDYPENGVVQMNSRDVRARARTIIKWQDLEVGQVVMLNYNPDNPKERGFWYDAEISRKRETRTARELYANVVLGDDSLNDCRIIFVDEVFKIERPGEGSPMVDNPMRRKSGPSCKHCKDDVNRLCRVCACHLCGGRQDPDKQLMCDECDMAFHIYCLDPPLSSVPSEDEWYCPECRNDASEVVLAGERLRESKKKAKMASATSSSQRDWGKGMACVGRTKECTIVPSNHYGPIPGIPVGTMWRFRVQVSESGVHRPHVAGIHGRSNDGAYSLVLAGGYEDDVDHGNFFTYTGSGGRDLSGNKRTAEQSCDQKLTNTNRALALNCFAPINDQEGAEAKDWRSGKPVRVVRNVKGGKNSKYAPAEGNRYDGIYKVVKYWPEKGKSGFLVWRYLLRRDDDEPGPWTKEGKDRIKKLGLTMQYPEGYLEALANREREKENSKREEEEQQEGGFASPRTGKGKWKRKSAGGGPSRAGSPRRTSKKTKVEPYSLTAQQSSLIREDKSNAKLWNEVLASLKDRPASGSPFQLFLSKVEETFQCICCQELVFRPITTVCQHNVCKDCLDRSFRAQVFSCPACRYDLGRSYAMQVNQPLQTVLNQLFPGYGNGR
DSG3 Ab inh: inhibitors of pemphigus antibody binding to human desmoglein-3 | DSG3-coupled beads, scFv-anti-DSG3-GFP binding, flow cytometry; stronger effect = lower value | actives 0.48% (n = 310,000) | binding (percent of control), % at 10 µM | P32926;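 active = binding more than 3 SD below its plate's average and above zero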;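 note: hits lower antibody fragment binding to DSG3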
NS3 helicase inh: inhibitors of Hepatitis C virus NS3 helicase; NS3 helicase DNA unwinding, Cy5 molecular beacon fluorescence; actives 0.56% (n = 290,000); inhibition, % at 10.9 µM;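 active = inhibition above the mean of all tested compounds plus 3 SD, set per campaign, cut at about 35% in these data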;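 note: 0% = DMSO wells and 100% = thioflavine S control wells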
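Assay system: hepatitis C virus NS3 helicase domain fragment enzyme. Also added: annealed dual-labelled DNA beacon duplex, ATP-started. Timing: 1 h reaction at 25 °C, ATP-initiated. Technique: Cy5 fluorescence at 0 and 60 min, beacon hairpin quenching. Evaluation: % inhibition of unwinding. Replication: one well per compound.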
Active calls of the source: *; ? = inconclusive; / = no result given. Rows were chosen to be rich in hits. Some 2.5% of all compounds tested hit in one or more screens of this group.

SMILES	MBD2 inh	SUMO1 PPI mod	DNMT1 inh	UHRF1 binding	DSG3 Ab inh	NS3 helicase inh
Cc1ccc(S(=O)(=O)NN2C(=O)/C(=C/c3cccnc3)SC2=S)cc1	-8	-20	1	-9	96	14
COc1ccc(S(=O)(=O)N2CCOC2CNC(=O)C(=O)NCCc2ccccc2)cc1C (stereo not given)	-2	-1	39	-2	113	-5
CCCCN(CCCC)C(=O)c1cc(Cl)ccc1[N+](=O)[O-]	0	-10	2	1	-27*	2
COc1ccc(C(=O)c2ccc([N+](=O)[O-])cc2)cc1S(=O)(=O)N1CCC(C(=O)O)CC1	3	-28	1	3	97	2
COc1ccc(Cc2c(-c3ccc(C#N)cc3)nc3c(Cl)cc(C(F)(F)F)cn23)c(C)c1	1	-9	/	18	/	/
CNC(=O)C1CCC(=O)N1Cc1ccc(C)cc1 (stereo not given)	-3	1	2	5	108	-7
CC(C)COc1ccc(C(=O)N/N=C/c2ccoc2)cc1	-2	3	6	30*	100	4
Cc1cccc(C)c1NC(=O)C1c2ccccc2OCC(=O)N1CCc1ccccc1 (stereo not given)	4	1	/	3	/	/
Cc1c(NC(=O)C(C)NCC2CCCO2)c(=O)n(-c2ccccc2)n1C (stereo not given)	-3	11	2	38*	/	1
Cc1ccc(NC2CC(C)NC(=S)N2)cc1 (stereo not given)	1	4	-2	-4	111	5
COc1ccc2oc(=Nc3ccc(C(=O)O)cc3)c(C(=O)NCc3ccco3)cc2c1	-7	65*	4	0	99	3
CCOC(=O)CN1N=C(c2ccc(Cl)cc2)CCC1=O	5	-4	1	2	66*	10
O=C(NN1C(=O)/C(=C/c2ccc(O)c(O)c2)SC1=S)c1ccccc1	-1	5	50*	-3	98	30
O=C(NCc1cccnc1)c1ccc(Cl)c(Cl)c1	5	1	3	37*	?	5
C/C(N)=C(/C#N)C(=O)COc1ccc(Cl)cc1Cl	2	61*	-3	0	99	-1
NS(=O)(=O)c1ccc(-c2ccc(/C=C3\C(=O)Nc4cc(Cl)ccc43)o2)cc1	1	48*	-14	13	85	7
COCCCNc1cc(C)nc2ccccc12	-5	0	3	0	92	-4
NC(=S)Cc1nc(-c2ccccc2)cs1	-4	-2	50*	-4	100	12
O=c1[nH]c(Nc2ccccc2Cl)cc2ccccc12	-4	28	85*	9	102	/
CCOc1ccccc1-c1nc(-c2ccncc2)no1	-3	2	10	-2	96	7
Cn1nc(C(=O)OCC(=O)Nc2ccc(C(N)=O)cc2)c2ccccc2c1=O	5	-2	-2	4	120	/
CCc1cc2c(=O)n(-c3ccc(Br)cc3)cnc2s1	-3	4	5	-6	111	-11
CCOc1cc(C(=O)OCC(=O)c2c(C)[nH]c3ccccc23)ccc1OCC(=O)N1CCOCC1	-3	39*	-1	0	93	-22
CCN1CCN(Cc2ccc(NC(=O)c3ccc(C)c(/C=C/c4cnc(Nc5cc(N6CCNCC6)nc(C)n5)cn4)c3)cc2C(F)(F)F)CC1	/	87*	-38	/	103	-73
Cc1cccc(OCC(=O)Nc2ccccc2N2CCCCC2)c1	-3	41*	5	-3	101	-2
SMILES	MBD2 inh	SUMO1 PPI mod	DNMT1 inh	UHRF1 binding	DSG3 Ab inh	NS3 helicase inh
O=C(CSc1ccc(F)cc1)Nc1ccc(Br)cc1	-1	0	3	10	90	0
O=C(Nc1cccnc1Cl)c1cc(-c2cccc(O)c2)on1	0	72*	-2	2	88	1
Brc1ccc2nc(-c3ccco3)c(CC3CCCCC3)n2c1	0	23	69*	12	/	/
CCS(=O)(=O)NCC(c1cccnc1)N1CCN(c2ccccc2)CC1 (stereo not given)	-4	5	-1	4	107	-3
Clc1ccc(C=NN2CCCCCC2)cc1	-9	2	-1	0	99	/
Cc1cccc(-c2nc3c(c(SCC(=O)N4CCOCC4)n2)COC(C)(C)C3)c1	4	-1	0	1	107	20
COc1cc(F)ccc1-c1cc(C(=O)Nc2ccc(NC(C)=O)cc2)[nH]n1	-2	63*	0	-2	/	/
CC(c1ccco1)N(C(=O)c1ccccc1NS(=O)(=O)c1cccc([N+](=O)[O-])c1)c1ccccn1 (stereo not given)	/	-15	2	/	109	8
CCN(CC(=O)Nc1c(F)cccc1F)C(=O)CNC(=O)c1sc2ccccc2c1Cl	-5	5	5	0	/	/
Cc1ccc(C)c(S(=O)(=O)N2CCCOC2CNC(=O)C(=O)NCc2ccco2)c1 (stereo not given)	-4	0	-2	1	/	9
C#CCOCCOCCOCCNc1nc(N2CCN(C(=O)CCCCCCCCCCNC(=O)[C@H](CO)n3cc(CCCSC)nn3)CC2)nc(N2CCN(C(=O)CCCCCCCCCCNC(=O)[C@H](CCCN=C(N)N)n3cc(C[C@@H](C)CC)nn3)CC2)n1	/	90*	-105	/	131	/
O=C(c1cc(COc2ccc(F)cc2Cl)on1)N1CCCC(c2ccccc2)C1 (stereo not given)	2	-1	1	-1	106	-10
COc1ccccc1CNS(=O)(=O)c1ccc2[nH]cc(C(=O)O)c(=O)c2c1	/	4	86*	/	102	1
CCO/C=C/C(=O)N(C)CCC#N	-2	4	6	100*	/	-2
CCN(CC)CC(C)OC(=O)COc1ccc(OC)cc1 (stereo not given)	-3	-2	4	24*	/	6
Cc1oc(C(C)(C)C)cc1C(=O)NCC(=O)NCC(=O)O	0	-3	4	0	89	5
CCc1nc2ccc(C(=O)NCCc3ccccn3)cn2c1N(C)Cc1cccs1	0	-4	1	0	/	/
CC(=O)OC1COC(N2CCc3cc([N+](=O)[O-])ccc32)C(OC(C)=O)C1OC(C)=O (stereo not given)	-5	-8	-2	-2	102	-4
O=C(CCn1nc(-c2ccc(Cl)cc2)c2ccccc2c1=O)NN1CCOCC1	3	0	2	-1	82*	3
O=C1OC2CCC1(c1ccccc1)C2 (stereo not given)	-1	2	-1	0	95	3
COc1ccc(N2C(=O)CN(Cc3cc(OC)c(OC)c(OC)c3)C2=S)cc1	1	-4	0	-1	94	1
CCN(CC)S(=O)(=O)c1cccc(-c2nnc(SCCOc3ccccc3)o2)c1	-6	-1	-6	1	65	-8
CCN(CC)c1ccc(/C=N/NC(=O)c2ccoc2C)c(O)c1	1	-8	7	-2	48*	-2

Bioassay records (PubChem)
